# High-throughput results: PubChem BioAssay, several laboratories
# Rows were chosen to be rich in hits. Some 1.6% of all compounds tested hit in one or more screens of this group.
# TPT1 inh: blocks Candida albicans tRNA 2'-phosphotransferase | recombinant caTPT1, FP RNA substrate dephosphorylation | inhibition, % at 5 µM | 300,000 tested, 0.81% active | AID 1962;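 active = inhibition above the mean of all tested compounds plus 3 SD, set per screening campaign, cut at about 24% in these data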
# HNF4A DNA FP: change in binding of human HNF4 alpha to DNA; 360,000 tested, 0.3% active; AID 1224865; HNF4a-FITC DNA binding, fluorescence polarization, 1 h; activity change, % at 10 µM; in the data active = activity change above about 30%, passing the limit was not always enough
# CSN deneddyl inh: CSN deneddylation inhibition; Q92905; Purified CSN, SCF-Nedd8-OG deneddylation, fluorescence polarization; 360,000 tested, 0.38% active; inhibition, % at 12.5 µM;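 active = pattern-corrected inhibition above about 35%, with an unprinted fluorescence ratio check between 0.5 and 1.5, limit read from the data, passing the limit was not always enough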
# Target sequence (Q92905 whole entry, looked up, one chain of several): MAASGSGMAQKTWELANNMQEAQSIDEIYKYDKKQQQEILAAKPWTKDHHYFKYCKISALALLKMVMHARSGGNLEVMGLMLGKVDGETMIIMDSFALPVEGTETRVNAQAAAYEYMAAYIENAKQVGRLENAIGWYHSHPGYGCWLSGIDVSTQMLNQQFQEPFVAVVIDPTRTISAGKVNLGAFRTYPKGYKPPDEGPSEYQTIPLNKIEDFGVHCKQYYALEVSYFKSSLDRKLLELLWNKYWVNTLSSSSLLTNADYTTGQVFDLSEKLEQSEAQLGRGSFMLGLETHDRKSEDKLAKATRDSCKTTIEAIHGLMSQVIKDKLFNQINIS
#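 Test system: purified human Csn5 enzyme expressed in HEK293T cells. Amount: 0.24 nM enzyme. Reagent: SCFSkp2-Nedd8OG substrate at 10 nM final. Schedule: 90 min incubation of compound, enzyme and substrate at room temperature. Detection: fluorescence polarization. Read-out: % inhibition of substrate cleavage by Csn5.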
# PKA-R1A act: activates the PKA-R1A holoenzyme complex; 340,000 tested, 0.083% active; PKA-R1A dissociation, Cy5-IP20 fluorescence polarization; scaled: DMSO 0%, 113 µM cGMP 100%; P00514+P68181; AID 504707; activation, % at 11.4 µM;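 active = percent activation above the mean of all tested compounds plus 3 SD, cut at about 19% in these data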;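 note: higher means more PKAc released from R1A so a rise in polarization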
# Rpn11 inh: Rpn11 (human) deubiquitinase inhibition | human 26S proteasome, Ub4-pepOG fluorescence polarization; 20S core pre-blocked with epoxomicin | calls only at 20 µM | 360,000 tested, 0.59% active | AID 588493;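 active = inhibition at 20 µM, scaled to each plate's controls, above about 33%, limit read from the data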
# PKA-R2B act: activates the human PKA-R2B holoenzyme complex | 340,000 tested, 0.079% active | AID 504700 | P22694+P31323 | PKA-R2B holoenzyme dissociation, Cy5-IP20 fluorescence polarization; R2B truncated from residue 108, S112A mutant; 0% DMSO only, 100% 113 µM cGMP | activation, % at 11.4 µM;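 active = activation above a cutoff set at the mean over all compounds plus 3 SD, cut at about 18% in these data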;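 note: higher means more holoenzyme dissociation and a rise in polarization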
# CSN5 deneddyl: validation of inhibitors of human CSN-mediated cullin deneddylation | inhibition, % at 16.6 µM | 540 tested, 62% active | Csn5 deneddylation of SCF-Nedd8OG, fluorescence polarization, 90 min | shares compounds with CSN deneddyl inh | AID 720654; in the data active = inhibition above about 50%
# MMP2 cntr CSN: MMP-2 (human) inhibition, counter-screen for CSN hits | shares compounds with CSN deneddyl inh | inhibition, % at 16.6 µM | 540 tested, 33% active | recombinant MMP-2, FRET substrate fluorescence, 60 min;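 active = corrected plate-normalized z-score of 5 or more, or -5 or less, or inhibition of 15% or more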
# Thrombin counter: blocks bovine thrombin in a CSN deneddylation counter-screen | shares compounds with CSN deneddyl inh | bovine thrombin cleavage of Ub4-pepOG, fluorescence polarization | inhibition, % at 16.6 µM | 540 tested, 49% active | AID 720656;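 active = inhibition at or above a set limit, with a fluorescence interference ratio between 0.5 and a set maximum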
# A number is an active result; - = inactive; . = not tested or not shown; + = active, no number; ! = a repeat was not active.
SMILES,TPT1 inh,HNF4A DNA FP,CSN deneddyl inh,PKA-R1A act,Rpn11 inh,PKA-R2B act,CSN5 deneddyl,MMP2 cntr CSN,Thrombin counter
CCN1CCN(Cc2ccc(NC(=O)c3ccc(C)c(NC(=O)c4c[nH]c5cc(C(F)(F)F)ccc5c4=O)c3)cc2C(F)(F)F)CC1,-,55,78!,-,-,-,90,-,-
COc1cc(/C=N/N2C(=O)CSC2=S)cc(Br)c1O,.,76,118,-,.,-,-,24,88
O=[N+]([O-])c1ccc(Nc2c3ccccc3nc3ccccc23)cc1,.,-,-,-,-,-,.,.,.
O=C(NC1CCCCC1)C1c2ccccc2OCC(=O)N1CCCN1CCOCC1 (stereo unspecified),.,-,-,.,.,.,.,.,.
Cc1c(Br)c(=O)oc2c(Br)c(O)c(O)cc12,-,-,40,-,-,-,.,-,29
Cc1ccc(S(=O)(=O)Cc2ccc(C(=O)O)o2)cc1,-,-,35,-,-,-,64,22,-
N#Cc1c(Cl)c(Cl)c2nnc(-c3ccc(Br)cc3)n2c1Cl,-,.,.,.,.,.,.,.,.
CCCN1C(=O)/C(=C/c2ccccc2OCc2ccc(C(=O)O)cc2)NC1=S,-,-,-,-,-,-,.,.,.
O=C1CSC(=S)N1N=Cc1c(F)cccc1Cl,.,-,-,-,-,-,.,.,.
CN(C)Cc1c(C(=O)N/N=C/c2ccncc2)nnn1-c1nonc1N,-,-,-,-,-,-,.,.,.
COc1ccc(Cc2c(-c3ccc(F)cc3)nc3c(C)cc(Br)cn23)c(C)c1,.,-,-,.,-,.,.,.,.
COc1cc(C(C(=O)NC2CCCCC2)N(C(=O)c2cnccn2)c2ccccc2)cc(OC)c1OC (stereo unspecified),.,-,-,-,-,-,.,.,.
Cc1ccn2c(NC3CCCCC3)c(C)nc2c1,-,-,-,-,-,-,.,.,.
COC(=O)c1c(NC(=O)CN2C(=O)NC3(CCc4ccccc4C3)C2=O)sc2c1CCCCC2 (stereo unspecified),-,-,-,-,-,-,.,.,.
CCc1cc(=O)oc2cc(C)c(CN3CCCC3)c(O)c12,-,-,37,-,-,-,89,-,-
O=C(N/N=C\C=C\c1ccco1)c1cc(-c2ccc3ccccc3c2)n[nH]1,-,-,43,-,-,-,96,-,-
CCCCN(C)Cc1c(O)ccc2c(=O)c(-c3ccccc3OC)coc12,-,-,-,-,-,-,.,.,.
C[n+]1cccc2c(Br)ccc([O-])c21,-,-,45,-,-,-,103,-,-
Cc1ccc(S(=O)(=O)/N=C2/NC(=O)/C(=C/c3cc([N+](=O)[O-])ccc3O)S2)cc1,64,-,55,-,.,-,53,-44,31
CN(C)c1ccc2cc(S(=O)(=O)O)cc(O)c2c1,.,-,35,-,-,-,75,-,-
Cn1nc(-c2ccccn2)nc2c(=O)n(C)c(=O)nc1-2,-,153,57,-,-,-,-,-,-
N=C1/C(=C\c2ccc(SCc3ccco3)o2)C(=O)N=C2SC=NN12,-,-,105,-,-,-,60,-,26
Cc1ccc(-c2nn3c(C)nnc3s2)cc1NC(=O)c1ccc(-c2ccc(Cl)cc2Cl)o1,-,104,124,-,+,-,112,-,-
